The test system of one experiment is Human alphaherpesvirus 2. Description: In vitro antiviral activity Virus rating (VR) determined by comparing CPE development in drug-treated cells (T) and virus control cells (C) against, Herpes simplex virus-2. Type of experiment: functional. The method, boiled down:
(§1)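 Vero (African green monkey kidney) cells in 10% FBS DMEM, seeded 4 × 10^4 cells/well, confluent over 24 h at 37 °C, 5% CO2. Virus (amount giving full monolayer destruction in 72 h; HSV-2 strain 333, measles Edmonston, para 3 C243) adsorbed 30 min. Compound added after adsorption at seven 0.5-log steps, final 5 × 10^-6 to 5 × 10^-3 M. Duplicate infected wells, single uninfected wells for toxicity.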

The subject of another experiment is Vaccinia virus. Description: In vitro antiviral activity Virus rating (VR) determined by comparing CPE development in drug-treated cells (T) and virus control cells (C) against, Vaccinia virus. Type of experiment: functional, Orthopoxvirus vaccinia.
Another experiment has as its system Measles morbillivirus. Description: In vitro antiviral activity Virus rating (VR) determined by comparing CPE development in drug-treated cells (T) and virus control cells (C) against, measles. Type of experiment: functional. In a few lines:
as §1

The test system of a further experiment is Human respirovirus 3. Description: In vitro antiviral activity Virus rating (VR) determined by comparing CPE development in drug-treated cells (T) and virus control cells (C) against, parainfluenza type 3 (para 3). Type of experiment: functional. In a few lines:
as §1

Experiment [1] is described as follows: Ability of inhibit mammalian uridine phosphorylase.
A further experiment concerns the target T1, Adenosine deaminase (Bos taurus, UniProt P56658).
T1 sequence (P56658 whole entry): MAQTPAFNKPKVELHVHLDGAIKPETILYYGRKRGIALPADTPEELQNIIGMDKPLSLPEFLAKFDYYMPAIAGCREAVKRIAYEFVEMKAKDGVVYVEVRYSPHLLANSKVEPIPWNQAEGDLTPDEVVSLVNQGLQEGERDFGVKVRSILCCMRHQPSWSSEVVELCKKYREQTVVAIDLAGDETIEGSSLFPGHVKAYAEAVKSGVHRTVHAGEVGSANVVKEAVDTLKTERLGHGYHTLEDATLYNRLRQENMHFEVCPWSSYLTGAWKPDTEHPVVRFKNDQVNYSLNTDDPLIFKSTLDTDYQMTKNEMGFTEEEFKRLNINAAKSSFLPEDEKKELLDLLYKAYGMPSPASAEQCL
Description: Ability to inhibit adenosine deaminase. The method, boiled down: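 Calf intestine adenosine deaminase; substrate and inhibitor kinetic parameters measured spectrophotometrically.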

For `Nc1ncnc2c1ncn2C1CC(O)C(O)C(COP(=O)(O)O)O1` (stereo not given), the VR is 0.44 with Human alphaherpesvirus 2, 0 in the experiment with Vaccinia virus, 0.24 with Measles morbillivirus and 0.16 with Human respirovirus 3.

Regarding `Nc1ccn(C2CC(O)C(O)C(CO)O2)c(=O)n1` (stereo not given), the VR is listed as 0 in the experiment on Human alphaherpesvirus 2, 0 with Vaccinia virus, 0.5 in the experiment with Measles morbillivirus and 0.15 in the experiment on Human respirovirus 3.

Compound `Cc1cn(C2CC(O)C(O)C(CO)O2)c(=O)[nH]c1=O` (stereo not given) showed a Ki in experiment [1] of 12 µM.

As for `Nc1ncnc2c1ncn2C1CC(O)C(O)C(CO)O1` (stereo not given), the VR with Human alphaherpesvirus 2 is 0; in the experiment with Vaccinia virus, 0; in the experiment on Measles morbillivirus, 0.9; with Human respirovirus 3, 0.35.

As to `O=c1ccn(C2CC(O)C(O)C(COP(=O)(O)O)O2)c(=O)[nH]1` (stereo not given), the VR in the experiment with Human alphaherpesvirus 2 worked out at 0.74; in the experiment with Vaccinia virus it was 0.28; with Measles morbillivirus, 0.44; in the experiment on Human respirovirus 3, 0.64.

In the case of `Nc1ncnc2ncn(C3CC(O)C(O)C(CO)O3)c12` (stereo not given), the VR with Human alphaherpesvirus 2 is listed as 0.08; in the experiment on Vaccinia virus, 0.22; in the experiment with Measles morbillivirus, 0; with Human respirovirus 3, 0.

On to `Nc1nc(O)c2ncn(C3CC(O)C(O)C(CO)O3)c2n1` (stereo not given), for which the VR with Human alphaherpesvirus 2 was 1.06; in the experiment on Vaccinia virus it was 0.19; in the experiment on Measles morbillivirus, 0.3; with Human respirovirus 3 it was 0.

On to `O=c1ccn(C2CC(O)C(O)C(CO)O2)c(=O)[nH]1` (stereo not given), for which the VR with Human alphaherpesvirus 2 turned out to be 0.06; in the experiment with Vaccinia virus it was 0.25; with Measles morbillivirus, 0; with Human respirovirus 3 it was 0.

In the case of `OCC1OC(n2cnc3c(O)ncnc32)CC(O)C1O` (stereo not given), the VR worked out at 0.07 with Human alphaherpesvirus 2, 0.1 in the experiment on Vaccinia virus, 0 in the experiment with Measles morbillivirus and 0.06 in the experiment with Human respirovirus 3.

Regarding `Nc1nc(N)c2ncn(C3CC(O)C(O)C(CO)O3)c2n1` (stereo not given), the VR with Human alphaherpesvirus 2 is 0.62; with Vaccinia virus, 0.22; in the experiment with Measles morbillivirus, 0.54; with Human respirovirus 3 it was 0.25.

For `Nc1ccn(C2CC(O)C(O)C(COP(=O)(O)O)O2)c(=O)n1` (stereo not given), the VR was determined as 0.25 in the experiment with Vaccinia virus, 0.06 with Measles morbillivirus and 0.28 in the experiment with Human respirovirus 3.

For the compound `Nc1nc(Cl)nc2c1ncn2C1CC(O)C(O)C(CO)O1` (stereo not given), the VR was 0.34 in the experiment on Human alphaherpesvirus 2, 0.04 in the experiment on Vaccinia virus, 0.05 in the experiment on Measles morbillivirus and 0 in the experiment on Human respirovirus 3.

In the case of `OC[C@H]1O[C@@H](n2cnc3c(O)ncnc32)C[C@@H]1O` [DEOXYINOSINE], on Adenosine deaminase, the affinity corresponds to a Ki of 150 µM.

In turn, `OC[C@H]1O[C@@H](n2cnc3c(O)ncnc32)[C@H](O)[C@@H]1O` [INOSINE] had a Ki on Adenosine deaminase of 500 µM.

Turning to `Nc1ncnc2c1ncn2[C@@H]1C=C(CO)[C@@H](O)[C@H]1O` [NEOPLANOCIN A], the VR in the experiment on Human alphaherpesvirus 2 is 1.39; in the experiment with Vaccinia virus it was 1.38; in the experiment on Measles morbillivirus, 0.75; in the experiment with Human respirovirus 3, 1.6.
